Among the data in the array DNA melting data of Ke et al. (doi:10.1101/2024.01.08.574731) are folding enthalpy and Tm values, retold here.

Series [1] is described as follows: folding enthalpy; higher = less favourable; fluorescence melt of hairpins on a sequencing array, two-state fit. As to conditions: sodium 0.088 M. The procedure, abridged:
(§1)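 Melting temperature and folding enthalpy were obtained by bootstrapped two-state fitting. Fits used Cy3 fluorescence of library hairpins with annealed Cy3 and quencher oligos on a sequenced MiSeq flow cell, imaged in 50 mM Na-HEPES pH 8.0, 25 mM NaCl in 2.5 °C steps up to 60 °C and normalised to pre-quench Cy3 and control constructs. Four replicates were combined by inverse-variance weighting, and fitted temperatures were raised by 9.35 °C to match UV melts.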

A short description of series [2]: melting temperature; fluorescence melt of hairpins on a sequencing array, two-state fit, raised by 9.35 °C to match UV melts. The conditions noted are these: sodium 0.088 M. The procedure, abridged: as §1

GACCGCGAAAGCGGCGTC ((((((....)))..))): the folding enthalpy in series [1] was -9.59 kcal/mol. For the same sequence, the Tm in series [2] is 51.3 °C.
The matching figures for GACCGCGAAAGCGTGTC ((((((....))).))): -21.2 kcal/mol and 63.5 °C.
The matching figures for GACCGGACGAAAGTCGTC (((..(((....)))))): -12.1 kcal/mol and 37.1 °C.
For GACCGTACGAAAGTAGTC (((..(((....)))))), the folding enthalpy in series [1] was -13.1 kcal/mol. Also, the Tm in series [2] came out at 26.5 °C.
In the same order, the values of GACCTAGGAAACTGGGTC ((((.((....)).)))) are -35 kcal/mol and 49.6 °C.
The matching figures for GACCTCCCGAAAGGGGTC (((..(((....)))))): -15.2 kcal/mol and 40 °C.
In the same order, the values of GACCTCGGAAACAAGGTC (((((.(....).))))) are -32.1 kcal/mol and 40.9 °C.
As to GACCTCGGAAACGGGGTC ((((.((....)).)))), the folding enthalpy in series [1] was -46.4 kcal/mol. In addition, in series [2], the Tm was found to be 55.9 °C.
As to GACCTGACGAAAGTCGTC (((..(((....)))))), the folding enthalpy in series [1] is -9.44 kcal/mol. Besides, in series [2], the Tm came to 35.9 °C.
GACCTGGGAAACCGGGTC ((((.((....)).)))): in series [1], the folding enthalpy is -44.8 kcal/mol. The Tm in series [2] was found to be 57.1 °C.
In the same order, the values of GACCTTACGAAAGTAGTC (((..(((....)))))) are -11 kcal/mol and 25.2 °C.
In the same order, the values of GACGAACGAAAGTTAGTC (((.(((....))).))) are -35.8 kcal/mol and 49.9 °C.
The matching figures for GACGAAGCGAAAGCTGTC (((..(((....)))))): -16.7 kcal/mol and 45.4 °C.
As for GACGACCCGAAAGGGGTC (((..(((....)))))), in series [1], the folding enthalpy is -10.1 kcal/mol. For the same sequence, the Tm in series [2] was 42.3 °C.
The matching figures for GACGACGAAAGTCTAGTC ((((((....)))..))): -23.8 kcal/mol and 41.8 °C.
With GACGACGGAAACGTCACC (..((((....))))..), in series [1], the folding enthalpy was -11.5 kcal/mol. Also, in series [2], the Tm is 35.4 °C.
In the same order, the values of GACGAGCGAAAGCTAGTC (((.(((....))).))) are -31 kcal/mol and 56.8 °C.
The matching figures for GACGAGGGAAACCTTGTC (((.(((....))).))): -31.4 kcal/mol and 48.1 °C.
In the same order, the values of GACGATACGAAAGTAGTC (((..(((....)))))) are -17 kcal/mol and 36.1 °C.
Take GACGATCCGAAAGGAGTC (((..(((....)))))): the folding enthalpy in series [1] is -22.1 kcal/mol. Moreover, the Tm in series [2] was found to be 39.8 °C.
The matching figures for GACGCAGGAAACCACGTC ((((..(....)..)))): -16.3 kcal/mol and 34.9 °C.
The matching figures for GACGCAGGAAACTACGTC ((((.((....)).)))): -26.6 kcal/mol and 43.5 °C.
In the same order, the values of GACGCAGGAAACTGCATC ((.((((....)))).)) are -13.5 kcal/mol and 36.2 °C.
Regarding GACGCCGAAAGGCAAGTC ((((((....)))..))), in series [1], the folding enthalpy is -19.7 kcal/mol. Besides, the Tm in series [2] is 48.9 °C.
As for GACGCCGAAAGGCACGTC ((((((....)))..))), in series [1], the folding enthalpy is -13.4 kcal/mol. Besides, the Tm in series [2] was found to be 48.5 °C.
Turning to GACGCCGAAAGGCCGTC ((((((....))).))), the folding enthalpy in series [1] was -18.7 kcal/mol. Besides, the Tm in series [2] worked out at 61.4 °C.
The matching figures for GACGCCGGAAACAGCGCC (.(((.(....).))).): -17.8 kcal/mol and 31.8 °C.
In the same order, the values of GACGCCGGAAACAGCGTC (((((.(....).))))) are -35.9 kcal/mol and 54.8 °C.
The matching figures for GACGCCGGAAACGGCGCC (.(((((....))))).): -10.5 kcal/mol and 56.9 °C.
With GACGCTGGAAACAGCGCC (.(((((....))))).), the folding enthalpy in series [1] was -12.4 kcal/mol. Also, the Tm in series [2] is 53 °C.
The matching figures for GACGCTGGAAACGGTGTC (((.(.(....).).))): -28.9 kcal/mol and 42.1 °C.
The matching figures for GACGGAGCGAAAGCTGTC (((..(((....)))))): -18.9 kcal/mol and 41.8 °C.
In the same order, the values of GACGGCGAAAGCCAGTC ((((((....))).))) are -22.7 kcal/mol and 60.2 °C.
GACGGCGAAAGCCCTGTC ((((((....)))..))): the folding enthalpy in series [1] was -13.6 kcal/mol. Further, the Tm in series [2] was 38.6 °C.
The matching figures for GACGGCGAAAGCCGGGTC ((((((....)))..))): -11.3 kcal/mol and 68.2 °C.
The matching figures for GACGGCGAAAGCCGGTC ((((((....))).))): -11.6 kcal/mol and 64 °C.
Take GACGGCGAAAGCCTAGTC ((((((....)))..))): the folding enthalpy in series [1] was -16.7 kcal/mol. The Tm in series [2] amounted to 47.4 °C.
The matching figures for GACGGCGAAAGCCTCGTC ((((((....)))..))): -13.1 kcal/mol and 56.4 °C.
The matching figures for GACGGCGGAAACGCTGTC (((.(((....))).))): -37.5 kcal/mol and 64.7 °C.
The matching figures for GACGGGCGAAAGCCGGTC (((.(((....))).))): -25.9 kcal/mol and 65.5 °C.
With GACGGGGAAACCCGTC ((((((....)))))), the folding enthalpy in series [1] was -37.9 kcal/mol. Moreover, the Tm in series [2] amounted to 68 °C.
The matching figures for GACGGGGGAAACCCCGCC (.(((((....))))).): -12.5 kcal/mol and 50.5 °C.
The matching figures for GACGGGGGAAACCCTGTC (((.(((....))).))): -37.1 kcal/mol and 54.4 °C.
In the same order, the values of GACGGTGGAAACACCATC ((.((((....)))).)) are -16.2 kcal/mol and 36.5 °C.
Consider GACGGTGGAAACACTGTC (((.(((....))).))), for which the folding enthalpy in series [1] was -45.8 kcal/mol. Besides, the Tm in series [2] is 52.1 °C.
With GACGTACGAAAGTAAGTC (((.(((....))).))), the folding enthalpy in series [1] is -29.2 kcal/mol. For the same sequence, the Tm in series [2] is 50.6 °C.
In the same order, the values of GACGTCACGAAAGTGGTC (((..(((....)))))) are -15 kcal/mol and 35.6 °C.
The matching figures for GACGTGCCGAAAGGCGTC (((..(((....)))))): -13.3 kcal/mol and 46.8 °C.
On to GACGTGCGAAAGCAAGTC (((.(((....))).))), for which the folding enthalpy in series [1] is -31.5 kcal/mol. In addition, the Tm in series [2] was 60.5 °C.
In the same order, the values of GACGTGGGAAACCACGTC (((((((....))))))) are -37.1 kcal/mol and 68.8 °C.
The matching figures for GACGTGGGAAACTACGTC (((((.(....).))))): -38.4 kcal/mol and 52.5 °C.
In the same order, the values of GACGTTGGAAACAATGTC (((.(((....))).))) are -37.3 kcal/mol and 48.4 °C.
GACTAAGGAAACTTAGCC (.(((((....))))).): the folding enthalpy in series [1] is -20.4 kcal/mol. Also, the Tm in series [2] was 31.3 °C.
The matching figures for GACTACCCGAAAGGGGTC (((..(((....)))))): -11.3 kcal/mol and 38.3 °C.
